Measurements published in ChEMBL document CHEMBL2086311, “UDP made a highly promising stable, potent, and selective P2Y6-receptor agonist upon introduction of a boranophosphate moiety” (Bioorg Med Chem, 2012).

Legend:
[1] = Drug degradation in KCl/HCl buffer assessed as inorganic phosphate formation by 31P-NMR analysis at pH 1.4; assay type: physicochemical
Method in brief: (§1)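 Sodium salt dissolved in KCl/HCl buffer pH 1.4 containing D2O, held at 37 °C. 31P NMR spectra taken at 15 min, 1 h or 24 h intervals, about every 24 h in multi-day runs. Hydrolysis rate taken from change in integration of one starting-material phosphate signal over time, fit to a pseudo-first-order model.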

[2] = Drug degradation in KCl/HCl buffer assessed as 5-OMe-uridine-H-phosphonate formation by 31P-NMR analysis at pH 1.4; assay type: physicochemical; method in brief: as §1
P2Y purinoceptor 6 [3] = molecular target: T1, P2Y purinoceptor 6 (Homo sapiens, UniProt Q15077); experiment: Agonist activity at human P2Y6 receptor; assay type: functional
T1 sequence (Q15077 whole entry, the tested form may be a part): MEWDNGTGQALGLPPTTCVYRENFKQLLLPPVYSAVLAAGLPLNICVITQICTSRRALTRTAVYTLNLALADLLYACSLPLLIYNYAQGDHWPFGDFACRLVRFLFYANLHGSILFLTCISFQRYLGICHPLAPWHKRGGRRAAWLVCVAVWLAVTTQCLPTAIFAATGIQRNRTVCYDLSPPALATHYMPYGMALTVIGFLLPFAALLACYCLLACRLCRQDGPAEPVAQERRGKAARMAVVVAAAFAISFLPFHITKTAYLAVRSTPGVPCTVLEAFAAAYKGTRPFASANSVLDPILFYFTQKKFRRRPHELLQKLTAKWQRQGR
Method in brief: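 Human P2Y6 receptor-GFP construct stably expressed in 1321N1 astrocytoma cells (no endogenous P2X/P2Y). Cells loaded with 2 µM fura-2/AM plus 0.02% pluronic acid in Na-HBS (pH 7.4), 30 min, 37 °C. Superfused at 37 °C with nucleotide, usually 10^-8 M to at least 10^-5 M. [Ca2+]i read as 340/380 nm excitation ratio, emission 510 nm. EC50 from concentration–response curves.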

P2Y purinoceptor 6 [4] = molecular target: T1, P2Y purinoceptor 6; experiment: Agonist activity at human GFP-tagged P2Y6 receptor expressed in human 1321N1 cells assessed as intracellular calcium mobilization by fura2/AM-based fluorescence spectrophotometry; assay type: functional, cell-based
Method in brief: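 Human P2Y2, P2Y4 or P2Y6 receptors with GFP fusion, stably expressed in 1321N1 astrocytoma cells (no endogenous P2X/P2Y), selected with 0.5 mg/mL G418. Cells on coverslips at ~80% density were loaded with 2 µM fura 2/AM plus 0.02% pluronic acid in Na-HBS pH 7.4 for 30 min at 37 °C. Nucleotide was superfused at 37 °C, usually 10^-8 to ≥10^-5 M, sometimes to 10^-4 M. Read-out was 340/380 nm excitation ratio at 510 nm emission. Values are mean maximal amplitude ± SE.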

[5] = Half life in KCl/HCl buffer by 31P-NMR analysis at pH 1.4; assay type: physicochemical; method in brief: as §1
[6] = molecular target: T2, Ectonucleotide pyrophosphatase/phosphodiesterase family member 1 (Homo sapiens, UniProt P22413); experiment: Hydrolytic stability of the compound assessed as human NPP1-mediated hydrolysis measuring UMP formation after 2 hrs by HPLC analysis; assay type: ADME; design: scale not given: the % may be the effect or the level left
T2 sequence (P22413 whole entry): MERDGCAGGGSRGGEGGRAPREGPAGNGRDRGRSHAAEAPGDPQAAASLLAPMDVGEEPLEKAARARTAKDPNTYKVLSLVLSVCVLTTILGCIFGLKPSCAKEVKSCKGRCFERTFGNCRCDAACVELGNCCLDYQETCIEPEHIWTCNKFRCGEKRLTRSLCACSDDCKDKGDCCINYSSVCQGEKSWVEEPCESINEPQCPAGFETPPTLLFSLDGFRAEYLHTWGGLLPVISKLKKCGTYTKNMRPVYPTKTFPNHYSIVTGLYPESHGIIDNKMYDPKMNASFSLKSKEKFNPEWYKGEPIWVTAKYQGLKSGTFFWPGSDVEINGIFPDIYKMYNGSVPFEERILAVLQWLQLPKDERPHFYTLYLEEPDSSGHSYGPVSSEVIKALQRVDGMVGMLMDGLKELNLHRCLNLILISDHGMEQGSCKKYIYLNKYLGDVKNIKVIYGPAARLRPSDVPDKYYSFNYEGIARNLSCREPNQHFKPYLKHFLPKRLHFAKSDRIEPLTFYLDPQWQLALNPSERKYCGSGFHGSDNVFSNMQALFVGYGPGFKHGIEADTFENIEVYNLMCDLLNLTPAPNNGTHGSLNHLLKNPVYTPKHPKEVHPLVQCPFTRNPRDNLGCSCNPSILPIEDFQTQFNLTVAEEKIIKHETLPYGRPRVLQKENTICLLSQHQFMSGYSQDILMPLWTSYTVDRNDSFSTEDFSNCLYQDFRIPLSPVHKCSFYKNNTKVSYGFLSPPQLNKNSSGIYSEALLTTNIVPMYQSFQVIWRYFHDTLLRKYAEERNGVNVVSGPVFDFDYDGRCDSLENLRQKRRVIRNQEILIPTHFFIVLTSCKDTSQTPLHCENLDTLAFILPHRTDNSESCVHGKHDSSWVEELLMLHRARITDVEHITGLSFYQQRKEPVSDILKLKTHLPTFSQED
Method in brief: (§2)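 Human NPP1 (56.15 µg) or NPP3 (57.78 µg) extract was pre-incubated 3 min at 37 °C in 1 mM CaCl2, 200 mM NaCl, 10 mM KCl, 100 mM Tris pH 8.5. Reaction was started with 4 mM compound stock and stopped after 2 h (NPP1) or 3 h (NPP3) in ice-cold 1 M perchloric acid, then neutralized with KOH. HPLC measured the nucleoside monophosphate peak area minus a no-enzyme acid control. Mean ± S.D. of two experiments.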

Serum [7] = experiment: Drug metabolism in human serum assessed as nucleoside 5'-monophosphate formation incubated up to 24 hrs by HPLC analysis; assay type: ADME, cell-free
Method in brief: (§3)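 Samples held 0.1 mg compound with human blood serum (180 µL) and RPMI-1640 (540 µL) at 37 °C for 0–24 h. At each time point they were heated to 80 °C for 30 min, treated with CM Sephadex, centrifuged and chloroform-extracted. Analysis was reverse-phase HPLC on peak integrals. Degradation was taken relative to a no-serum control carried through the same workup, and half-lives came from the time course.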

Serum [8] = experiment: Drug metabolism in human serum assessed as nucleoside formation incubated up to 24 hrs by HPLC analysis; assay type: ADME, cell-free; method in brief: as §3
[9] = Half life in human serum by HPLC analysis; assay type: ADME, cell-free
Method in brief: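 Compound (0.1 mg) incubated with human blood serum and RPMI-1640 medium at 37 °C for 0–24 h. Samples taken at 0.5–12 h intervals, heated to 80 °C for 30 min, treated with CM Sephadex and extracted with chloroform. Analysed by reverse-phase HPLC. Degradation from peak integration, corrected against a serum-free control given the same workup.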

[10] = Agonist activity at P2Y6 receptor in New Zealand White rabbit osteoclasts assessed as intracellular calcium mobilization by fura2-based microfluorimetric technique; assay type: functional, cell-based; conditions: Oryctolagus cuniculus
[11] = molecular target: T3, NPP3 (ectonucleotide pyrophosphatase/phosphodiesterase family member 3) (Homo sapiens, UniProt O14638); experiment: Hydrolytic stability of the compound assessed as human NPP3-mediated hydrolysis after 3 hrs by HPLC analysis; assay type: ADME; conditions: human NPP3 enzyme, read-out: Activity; method in brief: as §2
T3 sequence (O14638 whole entry): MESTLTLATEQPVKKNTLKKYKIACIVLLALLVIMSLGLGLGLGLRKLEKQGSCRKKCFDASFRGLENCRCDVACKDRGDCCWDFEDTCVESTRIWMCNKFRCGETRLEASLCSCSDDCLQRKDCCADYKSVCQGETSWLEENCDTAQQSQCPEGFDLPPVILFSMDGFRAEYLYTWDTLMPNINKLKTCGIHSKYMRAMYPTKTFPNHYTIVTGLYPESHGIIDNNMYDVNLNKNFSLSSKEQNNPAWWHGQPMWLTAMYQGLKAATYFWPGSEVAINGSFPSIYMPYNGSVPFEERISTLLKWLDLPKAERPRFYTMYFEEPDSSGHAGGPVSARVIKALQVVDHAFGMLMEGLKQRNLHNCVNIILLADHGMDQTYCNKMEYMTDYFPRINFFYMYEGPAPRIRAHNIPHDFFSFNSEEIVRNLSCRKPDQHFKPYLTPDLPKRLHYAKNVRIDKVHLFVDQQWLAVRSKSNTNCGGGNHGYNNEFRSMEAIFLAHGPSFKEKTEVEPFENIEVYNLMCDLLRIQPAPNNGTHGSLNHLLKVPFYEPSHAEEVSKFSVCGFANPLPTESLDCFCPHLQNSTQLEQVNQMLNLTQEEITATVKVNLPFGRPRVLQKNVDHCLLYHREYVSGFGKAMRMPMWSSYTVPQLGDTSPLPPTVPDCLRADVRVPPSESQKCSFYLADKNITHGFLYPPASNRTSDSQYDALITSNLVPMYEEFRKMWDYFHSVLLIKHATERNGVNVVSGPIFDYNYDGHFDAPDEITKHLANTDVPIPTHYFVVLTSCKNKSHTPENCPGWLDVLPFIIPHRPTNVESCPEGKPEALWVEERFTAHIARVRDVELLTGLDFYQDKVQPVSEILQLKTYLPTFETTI

[12] = molecular target: T2, Ectonucleotide pyrophosphatase/phosphodiesterase family member 1; experiment: Hydrolytic stability of the compound assessed as human NPP1-mediated hydrolysis measuring 5-OMe-UMP formation after 2 hrs by HPLC analysis; assay type: ADME; design: scale not given: the % may be the effect or the level left; method in brief: as §2
[13] = molecular target: T4, NPP1 (ectonucleotide pyrophosphatase/phosphodiesterase family member 1) (Homo sapiens, UniProt P22413); experiment: Hydrolytic stability of the compound assessed as human NPP1-mediated hydrolysis after 2 hrs by HPLC analysis; assay type: ADME; conditions: human NPP1 enzyme, read-out: Activity
T4 sequence (P22413 whole entry): T2 sequence (P22413 whole entry)
Method in brief: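 Human NPP1 extract (56.15 µg) pre-incubated 3 min at 37 °C in 1 mM CaCl2, 200 mM NaCl, 10 mM KCl, 100 mM Tris pH 8.5. Reaction started with 4 mM compound stock and stopped at 2 h in ice-cold 1 M perchloric acid, then neutralized with KOH. Reverse-phase HPLC. Nucleoside monophosphate peak area taken minus an acid-treated no-enzyme control. Mean of two experiments.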

[BH3-][P@@](=O)(OC[C@H]1O[C@@H](n2cc(OC)c(=O)[nH]c2=O)[C@H](O)[C@@H]1O)OP(=O)([O-])[O-].[Na+].[Na+].[Na+]
Drug degradation [1]: Active
Drug degradation [2]: Active

O=c1ccn([C@@H]2O[C@H](COP(=O)(O)OP(=O)(O)O)[C@@H](O)[C@H]2O)c(=O)[nH]1 [URIDINE_DIPHOSPHATE]
EC50 (P2Y purinoceptor 6 [3]): 47 nM
EC50 (P2Y purinoceptor 6 [4]): 150 nM
half-life [5]: 288 h
Activity [6]: 50%
Drug metabolism (Serum [7]): Active
Drug metabolism (Serum [8]): Active
half-life [9]: 2.4 h
EC50 [10]: 500 nM

COc1cn([C@@H]2O[C@H](COP(=O)(O)OP(=O)(O)O)[C@@H](O)[C@H]2O)c(=O)[nH]c1=O
metabolised at 3 h [11]: 36%
Drug metabolism (Serum [7]): Active
Drug metabolism (Serum [8]): Active
half-life [9]: 11.9 h
Activity [12]: 49%

B[P@@](=O)(OC[C@H]1O[C@@H](n2cc(OC)c(=O)[nH]c2=O)[C@H](O)[C@@H]1O)OP(=O)(O)O
EC50 (P2Y purinoceptor 6 [4]): 8 nM
metabolised at 3 h [11]: 28%
Drug metabolism (Serum [7]): Active
Drug metabolism (Serum [8]): Active
half-life [9]: 21 h
metabolised at 2 h [13]: 15%
